From ChEMBL document CHEMBL1143333, “Amide derivatives of ethacrynic acid: synthesis and evaluation as antagonists of Wnt/beta-catenin signaling and CLL cell survival” (Bioorg Med Chem Lett, 2009)

What was measured:
[1] = Cytotoxicity against human CLL cells after 48 hrs by MTT method; assay type: functional, cell-based
Outline: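 Freshly isolated CLL cells plated at 2.5 × 10^5 per well and exposed to compounds for 48 h. MTT added at 1/10 volume of a 5 mg/mL stock, followed by overnight incubation at 37 °C before read-out of viability.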

[2] = Inhibition of Wnt/beta-catenin signaling in human SW480 cells by fluorimetry

| IC50 [2] | Structure (SMILES) | EC50 [1] |
| --- | --- | --- |
| 9.62 µM | C=C(CC)C(=O)c1ccc(OCC(=O)Nc2cc(Cl)ccc2C(=O)O)c(Cl)c1Cl | 13.8 µM |
| > 50 µM | C=C(CC)C(=O)c1ccc(OCC(=O)Nc2ccc(CC(=O)O)cc2)c(Cl)c1Cl | 3.2 µM |
| 2.51 µM | C=C(CC)C(=O)c1ccc(OCC(=O)Nc2ccc(/C=C/C(=O)O)cc2)c(Cl)c1Cl | 3 µM |
| > 50 µM | C=C(CC)C(=O)c1ccc(OCC(=O)Nc2ccc(C(=O)O)cn2)c(Cl)c1Cl | 14.9 µM |
| > 50 µM | C=C(CC)C(=O)c1ccc(OCC(=O)Nc2ccc(O)cc2)c(Cl)c1Cl | 6.4 µM |
| 4.76 µM | C=C(CC)C(=O)c1ccc(OCC(=O)Nc2ccc(C(N)=O)cc2)c(Cl)c1Cl | 3.7 µM |
| 5.81 µM | C=C(CC)C(=O)c1ccc(OCC(=O)Nc2ccc(C(=O)O)cc2)c(Cl)c1Cl | 5 µM |
| 3.8 µM | C=C(CC)C(=O)c1ccc(OCC(=O)Nc2ccc(O)c(Cl)c2)c(Cl)c1Cl | 5.5 µM |
| 5.85 µM | C=C(CC)C(=O)c1ccc(OCC(=O)Nc2cccc(C(=O)O)c2)c(Cl)c1Cl | 20.6 µM |
| > 50 µM | C=C(CC)C(=O)c1ccc(OCC(=O)Nc2ccc(C(=O)O)c(O)c2)c(Cl)c1Cl | > 25 µM |
| > 50 µM | C=C(CC)C(=O)c1ccc(OCC(=O)Nc2ccc(Cl)c(C(=O)O)c2)c(Cl)c1Cl | 15.9 µM |
| 5.06 µM | C=C(CC)C(=O)c1ccc(OCC(=O)Nc2ccc(C(C)=O)cc2)c(Cl)c1Cl | 3.9 µM |
| 2.93 µM | C=C(CC)C(=O)c1ccc(OCC(=O)Nc2ccc3cc(C(=O)O)ccc3c2)c(Cl)c1Cl | 3.7 µM |
| 4.23 µM | C=C(CC)C(=O)c1ccc(OCC(=O)Nc2ccc(O)c([N+](=O)[O-])c2)c(Cl)c1Cl | 7.4 µM |

Continued, molecule first:

| Structure (SMILES) | IC50 [2] | EC50 [1] |
| --- | --- | --- |
| C=C(CC)C(=O)c1ccc(OCC(=O)Nc2ccc(C(=O)NC(CCC(=O)OCC)C(=O)OCC)cc2)c(Cl)c1Cl (centres undefined) | 2.61 µM | 2.1 µM |
| C=C(CC)C(=O)c1ccc(OCC(=O)Nc2ccc(S(=O)(=O)O)cc2)c(Cl)c1Cl | > 50 µM | > 25 µM |
| C=C(CC)C(=O)c1ccc(OCC(=O)Nc2ccc(/C=C/C(=O)OCC)cc2)c(Cl)c1Cl | 3.79 µM | 1.7 µM |
| C=C(CC)C(=O)c1ccc(OCC(=O)Nc2ccc3c(c2)C(=O)NC3=O)c(Cl)c1Cl | 4.88 µM | 2.5 µM |
| C=C(CC)C(=O)c1ccc(OCC(=O)NCCc2c[nH]c3ccccc23)c(Cl)c1Cl | 10.7 µM | 5.9 µM |
| C=C(CC)C(=O)c1ccc(OCC(=O)NCO[N+](=O)[O-])c(Cl)c1Cl | > 50 µM | 4.1 µM |
| C=C(CC)C(=O)c1ccc(OCC(=O)Nc2ccc3c(C)cc(=O)oc3c2)c(Cl)c1Cl | 2.63 µM | 2.8 µM |
| C=C(CC)C(=O)c1ccc(OCC(=O)NCC2CCC(C(=O)O)CC2)c(Cl)c1Cl (centres undefined) | > 50 µM | 8 µM |
| C=C(CC)C(=O)c1ccc(OCC(=O)Nc2ccc(C(=O)OC)cc2)c(Cl)c1Cl | 11.4 µM | 4.1 µM |
| C=C(CC)C(=O)c1ccc(OCC(=O)Nc2ccc3c(c2)C(=O)c2ccccc2C3=O)c(Cl)c1Cl | 2.97 µM | 2.1 µM |
| C=C(CC)C(=O)c1ccc(OCC(=O)NCCCN2CCCC2=O)c(Cl)c1Cl | > 50 µM | 13.8 µM |
| C=C(CC)C(=O)c1ccc(OCC(=O)NC(CS)C(=O)OCC)c(Cl)c1Cl (centres undefined) | > 50 µM | 4.8 µM |
| C=C(CC)C(=O)c1ccc(OCC(=O)Nc2ccc(/C=C/C(=O)NO)cc2)c(Cl)c1Cl | 1.81 µM | 2.6 µM |
| C=C(CC)C(=O)c1ccc(OCC(=O)Nc2ccc(C#N)cc2)c(Cl)c1Cl | 6.84 µM | 7.8 µM |
| C=C(CC)C(=O)c1ccc(OCC(=O)NCCO)c(Cl)c1Cl | > 50 µM | > 25 µM |
| C=C(CC)C(=O)c1ccc(OCC(=O)Nc2nc(/C(=N\OC)C(=O)O)cs2)c(Cl)c1Cl | > 50 µM | > 25 µM |
| C=C(CC)C(=O)c1ccc(OCC(=O)Nc2nc3ccccc3s2)c(Cl)c1Cl | 4.86 µM | 1.5 µM |
| C=C(CC)C(=O)c1ccc(OCC(=O)NCCN2CCOCC2)c(Cl)c1Cl | > 50 µM | 6.4 µM |
| C=C(CC)C(=O)c1ccc(OCC(=O)Nc2ccc(Cc3ccc(N4C(=O)C5C6C=CC(C6)C5C4=O)cc3)cc2)c(Cl)c1Cl (centres undefined) | 2.93 µM | 1.8 µM |
| C=C(CC)C(=O)c1ccc(OCC(=O)Nc2ccc([C@]3(CC)CCC(=O)NC3=O)cc2)c(Cl)c1Cl | 4.42 µM | 2.8 µM |
| C=C(CC)C(=O)c1ccc(OCC(=O)NO)c(Cl)c1Cl | 9.89 µM | 4.5 µM |
| C=C(CC)C(=O)c1ccc(OCC(=O)Nc2ccc3c(c2)C(O)N=NC3O)c(Cl)c1Cl (centres undefined) | 6.58 µM | 8.5 µM |
| C=C(CC)C(=O)c1ccc(OCC(=O)Nc2ccc3nc[nH]c3c2)c(Cl)c1Cl | 3.62 µM | 3.2 µM |
| C=C(CC)C(=O)c1ccc(OCC(=O)Nc2cc(OC)c(OC)cc2C(=O)O)c(Cl)c1Cl | > 50 µM | 21.9 µM |
| C=C(CC)C(=O)c1ccc(OCC(=O)NC2CCN(CC(=O)OC)CC2)c(Cl)c1Cl | > 50 µM | 10.6 µM |
| C=C(CC)C(=O)c1ccc(OCC(=O)NCC(=O)O)c(Cl)c1Cl | > 50 µM | > 25 µM |
| CCC(C)C(=O)c1ccc(OCC(=O)O)c(Cl)c1Cl (centres undefined) | > 50 µM | > 25 µM |
| C=C(CC)C(=O)c1ccc(OCC(=O)O)c(Cl)c1Cl [ETHACRYNIC ACID] | 32.7 µM | 9.9 µM |
